In paper PMC3782865 (Journal of medicinal chemistry, 2013):
Entries after “also recorded” stand apart in the source; their conditions may differ. Where a name gives a salt, the structure may show the parent alone. Read-outs that look alike come from different tables or passages of the source.

Tests used:
[1] = tested on: trypsin-like (Tr-L) sites of purified 26S proteasomes from rabbit muscles; assay: Inhibition of purified 26S proteasomes, trypsin-like sites; type: biochemical; details: purified rabbit 26S proteasomes
[2] = biological target: T1, proteasome caspase-like (Casp-L) sites in NCI-H929 and RPMI-8226 multiple myeloma cells (Homo sapiens, UniProt P28072); type: cell-based
T1 sequence (P28072 1-239): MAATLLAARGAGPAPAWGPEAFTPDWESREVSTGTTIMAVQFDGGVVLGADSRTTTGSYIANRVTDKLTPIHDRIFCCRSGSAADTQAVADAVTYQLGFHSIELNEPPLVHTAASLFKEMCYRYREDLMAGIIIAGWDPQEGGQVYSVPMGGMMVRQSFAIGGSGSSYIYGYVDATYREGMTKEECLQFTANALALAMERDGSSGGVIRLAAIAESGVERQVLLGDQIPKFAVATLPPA

[3] = tested on: proteasome trypsin-like (Tr-L) sites in NCI-H929 and RPMI-8226 multiple myeloma cells; type: cell-based; details: for IC50: ProteasomeGlo
RPMI-8226 cells [4] = assay: Viability of RPMI-8226 cells, Alamar Blue assay; type: cell-based; details: for Toxicity to cells as a single agent: 4a 1 µM, 3 27 µM
Summary of the method: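 RPMI-8226 myeloma cells grown in RPMI-1640 with 10% FBS, penicillin, streptomycin and plasmocin in a humidified 5% CO2 incubator. Cells were exposed to bortezomib or carfilzomib for 1 h, then to test compound (1 µM or 27 µM) or mock for 47 h. Viable cells were measured by Alamar Blue dye conversion. Mean ± SEM of three (bortezomib) or two to seven (carfilzomib) biological replicates.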

RPMI-8226 cells [5] = details: cited from earlier work
[6] = biological target: T2, proteasome trypsin-like sites (Mus musculus, UniProt P70195); assay: Inhibition of trypsin-like sites in mice; type: in vivo; details: manuscript in preparation
T2 sequence (P70195 44-277): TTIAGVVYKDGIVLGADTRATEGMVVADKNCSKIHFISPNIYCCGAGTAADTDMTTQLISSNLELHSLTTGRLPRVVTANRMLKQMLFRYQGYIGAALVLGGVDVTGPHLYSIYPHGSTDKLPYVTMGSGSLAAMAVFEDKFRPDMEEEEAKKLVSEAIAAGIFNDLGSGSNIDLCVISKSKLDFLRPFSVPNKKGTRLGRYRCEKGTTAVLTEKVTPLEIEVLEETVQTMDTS

[7] = tested on: cathepsins in NCI-H929 cells; assay: Cathepsins activity assay; type: cell-based; details: 6 h treatment, Z-FR-amc
Summary of the method: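 Treated and mock-treated cells were washed in PBS and permeabilised on ice with 0.05% digitonin in Tris-HCl pH 7.5 buffer. Cytosol was removed by centrifugation (15 min, 20 000g, 4 °C), and pellets were lysed in Bis-Tris pH 5.5/0.5% CHAPS. Protein-normalised acidic extracts were added to 40 µM substrate in phosphate buffer pH 6.0 with EDTA and DTT. Amc fluorescence was read continuously for 30 min, with rates taken from progress-curve slopes.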

[8] = biological target: proteasome active sites (β2, β5) in extracts of HEK-293T cells (Homo sapiens, UniProt P28074+Q99436); assay: Competition assays in HEK-293T cell lysate with activity-based probes; type: biochemical; details: HEK-293 extracts
[9] = read-out: IC50 Tr-L, NCI-H929, NCI-H929 cells, 6 h treatment

In the case of `CC(=O)N[C@@H](CC(C)C)C(=O)N[C@@H](CC(C)C)C(=O)N[C@@H](CCCNC(=N)N)C(=O)[C@@]1(C)CO1` [1a], the “IC50 (Chym-L)/IC50 (Tr-L)” value [1] is reported as over 30.

For `CC(=O)N[C@@H](CCCNC(=N)N)C(=O)N[C@@H](CC(C)C)C(=O)N[C@@H](CCCNC(=N)N)C(=O)[C@@]1(C)CO1` [compound 2], the “IC50 (Chym-L)/IC50 (Tr-L)” value [1] was over 375.

With `Cc1c(O)cccc1C(=O)N[C@H](C(=O)N[C@@H](CO)C(=O)N[C@@H](CCCNC(=N)N)C(=O)[C@@]1(C)CO1)C(C)C` [compound 3] the IC50 [2] was over 30 µM, the “Treatment time to steady-state inhibition of trypsin-like activity” value ([3]; RPMI-8226 cells) was over 6 h and the IC50 [3, 9] was 0.9 µM. The “Toxicity to cells as a single agent” value (RPMI-8226 cells [4]) was “no effect on cells when used as a single agent” and the “Toxicity to myeloma cells as a single agent” value (RPMI-8226 cells [5]) was “not toxic”.

For `CC(C)C[C@H](NC(=O)[C@H](Cc1ccccc1)N=[N+]=[N-])C(=O)N[C@@H](CC(C)C)C(=O)N[C@H](/C=C/S(C)(=O)=O)Cc1ccc(CN)cc1` [compound 4a, N3Phe-Leu-Leu-Phe(4-CH2NH2)VS TFA Salt], the “Treatment time to steady-state inhibition of trypsin-like activity” value ([3]; RPMI-8226 cells) was 1 h, the “Inhibition of trypsin-like sites in mice” value [6] was “capable of inhibiting trypsin-like sites in mice” and the “Inhibition of cathepsins in cells” value [7] was “Partial inhibition of cathepsins”. For the same compound, the “Toxicity to cells as a single agent” value (RPMI-8226 cells [4]) was “not toxic; also recorded: no effect on cells when used as a single agent” and the Sensitization to bortezomib (RPMI-8226 cells [4]; bortezomib 1 h, then 47 h 4a (1 µM)) was “sensitized them to bortezomib”.

For `Cc1c(O)cccc1C(=O)N[C@H](C(=O)N[C@@H](CO)C(=O)N[C@H](/C=C/S(C)(=O)=O)Cc1ccc(CN)cc1)C(C)C` [compound 8], the IC50 [2] was over 30 µM, the “Difference in inhibition of trypsin-like activity (IC50) between NCI-H929 and RPMI-8226 cells” value ([3]; 6 h treatment) was “greater than 10 fold” and the IC50 [3, 9] was 0.2 µM. The IC50 ([3]; read-out: IC50 Tr-L, RPMI-8226, RPMI-8226 cells, 6 h treatment) was 3.2 µM and the “Inhibition of cathepsins in cells” value [7] was “did not cause any inhibition of cathepsins”.

In the case of `Cc1c(O)cccc1C(=O)N[C@H](C(=O)N[C@@H](CO)C(=O)N[C@H](/C=C/S(C)(=O)=O)Cc1ccc(N)cc1)C(C)C` [compound 9], the “IC50 (Chym-L)/IC50 (Tr-L)” value [1] is reported as “≪0.0067”.

With `CC(C)C[C@H](NC(=O)[C@H](Cc1ccncc1)NC(=O)[C@H](Cc1ccccc1)N=[N+]=[N-])C(=O)N[C@H](/C=C/S(C)(=O)=O)Cc1ccc(CN)cc1` [compound 10] the “Inhibition of cathepsins in cells” value [7] was “partly reduced cathepsin activity”.

In the case of `CC(C)C[C@H](NC(=O)[C@H](Cc1ccc(N)cc1)NC(=O)[C@H](Cc1ccccc1)N=[N+]=[N-])C(=O)N[C@H](/C=C/S(C)(=O)=O)Cc1ccc(CN)cc1` [compound 11], the “Inhibition of cathepsins in cells” value [7] is reported as “behaved similarly to 4a”.

In the case of `CC(C)C[C@H](NC(=O)[C@H](Cc1ccc(CN)cc1)NC(=O)[C@H](Cc1ccccc1)N=[N+]=[N-])C(=O)N[C@H](/C=C/S(C)(=O)=O)Cc1ccc(CN)cc1` [compound 12], the “Inhibition of cathepsins in cells” value [7] is reported as “slightly more potent inhibitor of cathepsins” and the “Inhibition/labeling of proteasome active sites in extracts” value (shortened to “Inhibition/labeling”) [8] is reported as “most potent inhibitor in extracts”.

For `CC(C)C[C@@H](/C=C/S(C)(=O)=O)NC(=O)[C@H](CC(C)C)NC(=O)[C@H](Cc1ccc(N)cc1)NC(=O)[C@H](Cc1ccccc1)N=[N+]=[N-]` [compound 16], the “IC50 (Chym-L)/IC50 (Tr-L)” value [1] was under 0.00017.

With `CC1=CC(C)=[N+]2C1=C(CCCCc1cn([C@@H](Cc3ccccc3)C(=O)N[C@@H](CC(C)C)C(=O)N[C@@H](CC(C)C)C(=O)N[C@H](/C=C/S(C)(=O)=O)Cc3ccc(CN)cc3)nn1)c1c(C)cc(C)n1[B-]2(F)F` [compound 19, Bodipy-triazole-Phe-Leu-Leu-Phe(4-CH2NH2)VS TFA Salt] the “Inhibition/labeling” value [8] was “reacted with β2 and β5 subunits”.

With `CC1=CC(C)=[N+]2C1=C(CCCCc1cn([C@@H](Cc3ccccc3)C(=O)N[C@@H](Cc3ccc(CN)cc3)C(=O)N[C@@H](CC(C)C)C(=O)N[C@H](/C=C/S(C)(=O)=O)Cc3ccc(CN)cc3)nn1)c1c(C)cc(C)n1[B-]2(F)F` [compound 20] the “Inhibition/labeling” value [8] was “reduced the specificity”.

With `O=C(CCCCCCC(=O)Nc1ccccc1)NO` [varinostat, reference compound] the Viability (RPMI-8226 cells [4]; 1 µM, 48 h treatment, single agent) was 38.6 ± 0.5%.
